Screens from PubChem.
Most compounds without a hit are left out; they make up all but 4% or so of the library.
Granule exo inh: LAMP-1 surface exposure blockers, TALL-104 cells – cell-based, flow cytometry, MLPCN library, primary screen; TALL-104 LAMP-1 surface exposure; cells stimulated with thapsigargin and PMA; inhibition, % at 10 µM; 0.66% of 360,000 active; AID 651702, 2012;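 active = inhibition above about 55%, limit read from the data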
ABHD5 PLIN5 PPI: ABHD5-PLIN5 interaction inhibitors, primary screen, cell lysate, split luciferase complementation, luminescence. Perilipin-5 (Homo sapiens) + 1-acylglycerol-3-phosphate O-acyltransferase ABHD5 (Homo …. Split G. princeps luciferase complementation, 4 h. inhibition, % at 4 µM. 0.78% of 360,000 active. AID 602281, 2012;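 active = inhibition above the mean inhibition across every tested compound plus 3 SD, cut at about 22% in these data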;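 also: 0% = DMSO only wells and the 100% control is not disclosed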
Mdm2 MdmX PPI: inhibitors of human Mdm2-MdmX association, primary screen, cell-based, luminescence, split luciferase, SaOS-2, uHTS; Protein Mdm4 (Homo sapiens) + E3 ubiquitin-protein ligase Mdm2 (Homo sapiens), …; SaOS-2 split-luciferase Mdm2/MdmX complementation; inhibition, % at 8 µM; 3% of 330,000 active; AID 485346, 2010;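 active = inhibition of at least 50% at 8 µM in the primary screen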
XBP1 UPR activ: activators of adaptive XBP1 UPR arm, primary screen, cell-based, CHO-XBP1 luciferase reporter, luminescence, uHTS; IRE1-XBP1 UPR activation; percent of tunicamycin response, DMSO as zero; activation, % at 20 µM; 0.33% of 330,000 active; AID 463104, 2010;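 active = versus positive control, 20 µM dose yields 30% or more activation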;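 also: 100% = tunicamycin at 10 µg/mL and 0% = DMSO only wells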
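Material: CHO cell line with stable XBP1 luciferase reporter; schedule: 16-18 h cell attachment at 37 °C, then 6 h compound exposure; signal: glow luminescence from Steady-Glo reagent; medium: serum-containing F12 medium, 10% FBS; benchmarks: tunicamycin 10 µg/mL and vehicle-only wells; read-out: percent activation relative to tunicamycin reference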
CHOP UPR activ: activators of apoptotic CHOP UPR arm, primary screen, cell-based, CHO-CHOP luciferase reporter, luminescence, uHTS; UPR activation; percent of tunicamycin response over DMSO baseline; activation, % at 10 µM; AID 449763, 2010; 0.34% of 330,000 active;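 active = at 10 µM dose, activation of 40% or more, normalized to positive control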;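 also: 100% = tunicamycin at 10 µg/mL and 0% = DMSO alone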
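Test system: CHO-CHOP cells, stable luciferase reporter of PERK-eIF2a-CHOP signalling | Quantity: 500 CHO-CHOP cells per well | Buffer or medium: F12 plus 10% serum | Compound dosing: 10 µM single point, 0.5% DMSO | Schedule: 6 h compound treatment, 37 °C | Signal: Luciferase luminescence | Control set: Tunicamycin high control, DMSO low control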
ABHD5-PLIN5 conf: ABHD5-PLIN5 interaction inhibitors, confirmation, biochemical, luminescence; shares compounds with ABHD5 PLIN5 PPI; inhibition, % at 4 µM; 67% of 2,200 active; AID 651612, 2012; in the data active = inhibition above about 23%;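 also: 0% = DMSO vehicle wells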
HNF4 counter: HNF4 dimerization inhibitors, counter-screen for ABHD5-PLIN5 interaction inhibitor project, biochemical, split-luciferase complementation, luminescence | shares compounds with ABHD5 PLIN5 PPI | inhibition, % at 4 µM | 77% of 2,200 active;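 active = mean inhibition across replicate wells exceeding the computed hit threshold, cut at about 13% in these data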;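 also: light from luciferase halves that rejoin when HNF4 fusion proteins dimerize; 0% = DMSO only wells and the 100% control is not given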
Target sequence (P41235 whole entry, looked up, the tested form may be a part): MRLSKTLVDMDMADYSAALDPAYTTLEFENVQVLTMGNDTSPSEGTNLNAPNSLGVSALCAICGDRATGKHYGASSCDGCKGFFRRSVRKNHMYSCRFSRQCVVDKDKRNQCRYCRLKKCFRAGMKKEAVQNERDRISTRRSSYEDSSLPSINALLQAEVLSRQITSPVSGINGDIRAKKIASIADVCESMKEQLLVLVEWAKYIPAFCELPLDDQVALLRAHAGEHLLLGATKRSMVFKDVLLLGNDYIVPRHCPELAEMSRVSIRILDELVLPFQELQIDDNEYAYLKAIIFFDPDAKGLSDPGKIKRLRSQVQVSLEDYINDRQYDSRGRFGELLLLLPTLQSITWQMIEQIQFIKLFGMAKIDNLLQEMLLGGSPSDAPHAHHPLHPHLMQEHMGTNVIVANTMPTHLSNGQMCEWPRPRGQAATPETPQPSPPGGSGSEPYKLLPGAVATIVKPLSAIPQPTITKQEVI
Starred values were filed as active, the others as inactive; . = no result given.

SMILES	Granule exo inh	ABHD5 PLIN5 PPI	Mdm2 MdmX PPI	XBP1 UPR activ	CHOP UPR activ	ABHD5-PLIN5 conf	HNF4 counter
NC(=O)CC[C@@H]1NC(=O)[C@H](CO)NC(=O)c2cc([N+](=O)[O-])cc(I)c2NCCCC[C@@H](C(N)=O)NC(=O)[C@H](Cc2ccc(O)cc2)NC1=O	.	.	29	-1	1	.	.
Cc1cc(NS(=O)(=O)c2ccc(NC(=O)/C=C/c3ccc(C)o3)cc2)nc(C)n1	14	29*	4	-3	-2	51*	60*
CCN(CC)c1ccc(/C=C2/SC(=O)N(C(C)C)C2=O)o1	78*	93*	.	.	.	73*	109*
CN(C)c1ccc(/C=C2/C[N+](C)(C)C/C(=C/c3ccc(N(C)C)cc3)C2=O)cc1	-4	39*	.	.	.	50*	42*
COC(=O)CSCc1nc2ccccc2[nH]c1=O	8	-1	21	-3	0	.	.
O=C(c1ccc(Cl)c([N+](=O)[O-])c1)N(Cc1ccc(F)cc1)C1CCS(=O)(=O)C1 (configuration not stated)	15	8	-6	1	2	.	.
Cc1ccc(-n2nc3c(=O)n(CC(=O)NCCc4ccc(Cl)cc4)nc(C)c3c2C)cc1	-4	-6	25	0	-1	.	.
c1ccc(Cn2c(Cn3c(-c4cnccn4)nc4ccccc43)nc3ccccc32)cc1	-10	11	.	.	.	.	.
COc1cc(NC(=O)C/C(C)=N/NC(=O)C(=O)NC2CCCCC2)c(OC)cc1Cl	22	24*	19	-2	-1	6	5
CCCCN(CCCNC(=O)c1ccc2c(c1)NC(=O)CN2C)c1ccccc1	2	70*	.	.	.	52*	72*
COc1ccc(OC)c2sc(Cl)nc12	-2	109*	1	-1	-1	3	1
CC1(C)Cc2cccc(OCC(=O)N3CCN(c4ccccc4)CC3)c2O1	2	82*	15	-1	3	1	0
N#C/C(=C(/O)COC(=O)c1cccnc1Cl)c1nc2ccccc2[nH]1	1	1	-19	0	1	.	.
N#CC1=C(N)NC(=S)C(C(N)=O)C1c1ccc(Cl)cc1Cl (configuration not stated)	99*	57*	1	3	0	13	101*
Cc1cccc(C)c1NC(=O)C(C1CC1)n1c(=O)c(-c2ccccc2)nc2ccccc21 (configuration not stated)	1	3	.	.	.	.	.
CCc1c(C)nc2ncnn2c1NCCc1ccc(OC)cc1	2	-3	30	1	4	.	.
O=C(Nc1csc([N+](=O)[O-])c1)Nc1c(Cl)cccc1Cl	9	6	30	-2	-2	.	.
CCc1ccc(N=C2NC(=O)/C(=C/c3cc(OC)c(OC)c(OC)c3)S2)cc1	17	3	46	4	2	.	.
O=C(/C=C/c1ccc2c(c1)OCCO2)c1ccccc1	-3	27*	-15	0	1	56*	43*
CCC1CCCCN1CCCNC(=O)c1ccc2c(c1)NC(=O)CS2 (configuration not stated)	-1	2	36	-3	0	.	.
COc1cc(C)c2sc3ccccc3c(=O)c2c1NCCN(C)C	-1	32*	.	.	.	27*	8
O=C(Nc1ccc2c(c1)C(=O)OC2)c1ccc(C(F)(F)F)cc1	8	1	1	0	0	.	.
CCN(CC)S(=O)(=O)c1cccc(NC(=O)CNc2cccc(S(=O)(=O)N3CCCC3)c2)c1	0	-1	29	-2	6	.	.
CCCOc1ccc(OC(=O)Cc2ccc(OC)c(S(=O)(=O)N3CCOCC3)c2)cc1	-4	5	5	-2	-1	.	.
CCCCCNC(=O)C(c1ccc(OC)cc1)n1c(=O)c(-c2ccco2)nc2ccccc21 (configuration not stated)	0	71*	.	.	.	96*	62*
SMILES	Granule exo inh	ABHD5 PLIN5 PPI	Mdm2 MdmX PPI	XBP1 UPR activ	CHOP UPR activ	ABHD5-PLIN5 conf	HNF4 counter
Cc1ccc(C)c(N/C(N)=N/c2nc(C)cc(C)n2)c1	-1	5	32	-7	0	.	.
O=C(C=C1SCCS1)/C=C/c1ccco1	-3	31*	-30	1	3	44*	48*
CC(C)NC(=O)/C(C#N)=C/c1cccc(NC(=O)c2ccccc2Cl)c1	-2	28*	24	0	4	65*	57*
COc1ccc(CNC(=O)C2CCN(S(=O)(=O)c3ccc4c(c3)NC(=O)C(C)S4)CC2)cc1 (configuration not stated)	-4	2	8	-6	-1	.	.
O=C(/C=C/c1ccco1)N1CCN(S(=O)(=O)/C=C/c2ccccc2)CC1	1	29*	22	-2	0	24*	46*
CN1CCN(C2CCN(Cc3ccc(O)c4ncccc34)CC2)CC1	20	-4	2	-1	-1	.	.
CCN(CC)S(=O)(=O)c1ccc(/C(O)=C2/C(=O)C(=O)N(CCOC)C2c2ccccc2)cc1 (configuration not stated)	-3	-3	-1	0	-2	.	.
COCCNCC(O)CON=C1c2ccccc2-c2ccccc21 (configuration not stated)	-3	8	16	1	-2	.	.
Cc1cc(C)n2c(SCC(=O)NC3CCCC(C)C3C)nnc2n1 (configuration not stated)	-8	-2	4	-2	-1	.	.
Cc1ccc(/C=C2/NC(=O)N(Cc3ccccc3F)C2=O)o1	10	40*	16	-1	4	17	81*
CCN(CC)S(=O)(=O)c1ccc(-c2nnc(SC)o2)cc1	16	-1	14	0	-1	.	.
O=C1N/C(=C/c2ccc(N3CCOCC3)o2)C(=O)N1c1cccc(Cl)c1	20	70*	23	3	27	71*	100*
N=c1c(C(=O)NCc2ccco2)cc2c(=O)n3ccccc3nc2n1Cc1ccc(Cl)cc1	64*	26*	1	2	1	14	23*
C#CCOCCOCCOCCNc1nc(N2CCN(C(=O)CCCCCCCCCCNC(=O)[C@@H](CCSC)n3cc(CCO)nn3)CC2)nc(N2CCN(C(=O)CCCCCCCCCCNC(=O)[C@@H]([C@H](C)O)n3cc(C)nn3)CC2)n1	7	53*	25	1	2	8	-17
CCN(CC)c1ccc(C(=C2C=CC(=[N+](CC)CC)C=C2)c2ccccc2)cc1	-15	98*	.	.	.	102*	109*
CC1C(=O)C(C)C(c2ccccc2)N(N=O)C1c1ccccc1 (configuration not stated)	0	-3	.	.	.	.	.
